Laboratory results as given in ChEMBL document CHEMBL3271968, “Novel bis(benzamidino) compounds with an aromatic central link. Inhibitors of thrombin, pancreatic kallikrein, trypsin, and complement” (J Med Chem, 1976).
The source made the active and inactive calls. No cut-off for these calls is given here.

Legend:
Cavia porcellus [1] = species: Cavia porcellus; test: Inhibition of guinea pig complement-mediated immune lysis of sheep red blood cells at 10 uM after 12 mins
How it was run: (§1)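 Inhibitor in Tris/Mg/Ca/NaCl/gelatin buffer was preincubated 15 min at 37° with guinea pig complement (1:100 of 200 CH50/ml). Sheep erythrocytes (10^9/ml) presensitized with rabbit hemolysin (1:800) were added, and tubes incubated 12 min at 37°. Cold citrate-saline stopped lysis. Hemoglobin at 524 nm was converted to % inhibition via a complement standard curve, corrected for inhibitor lysis, in duplicate.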

Cavia porcellus [2] = species: Cavia porcellus; test: Inhibition of guinea pig complement-mediated immune lysis of sheep red blood cells at 30 uM after 12 mins; how it was run: as §1
Cavia porcellus [3] = species: Cavia porcellus; test: Inhibition of guinea pig complement-mediated immune lysis of sheep red blood cells at 0.1 mM after 12 mins; how it was run: as §1
Glandular kallikrein [4] = target: T1, Glandular kallikrein (Sus scrofa, UniProt P00752); test: Inhibition of porcine pancreatic kallikrein using BANA as substrate after 15 to 180 mins
T1 sequence (P00752 whole entry): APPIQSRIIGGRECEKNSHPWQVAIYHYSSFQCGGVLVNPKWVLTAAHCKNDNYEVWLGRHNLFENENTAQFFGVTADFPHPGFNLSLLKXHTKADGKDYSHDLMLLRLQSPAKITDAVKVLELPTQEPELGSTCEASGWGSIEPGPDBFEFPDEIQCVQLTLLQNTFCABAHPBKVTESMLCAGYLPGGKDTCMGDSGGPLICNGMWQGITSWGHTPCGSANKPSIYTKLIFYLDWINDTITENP
How it was run: (§2)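 Porcine pancreatic kallikrein (635 Frey units/mg) amidase assay, pH 8.1, 37°, 15-180 min. […] Ki came from Dixon plots at two substrate concentrations. Means ± SD, n = 3.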

Prothrombin (Bos taurus) = Prothrombin (Bos taurus) (UniProt P00735); test: Inhibition of bovine thrombin-mediated blood clotting formation in presence of human fibrinogen
[5] = Inhibition of bovine trypsin using BANA as substrate after 15 to 30 mins; set-up: species or system Bos taurus
Plasma [6] = test: Anticoagulant activity in human plasma assessed as partial thromboplastin time at 10 uM (reference value: 59 +/- 2.6 secs); assay type: functional
Plasma [7] = test: Anticoagulant activity in human plasma assessed as partial thromboplastin time at 5 uM (reference value: 59 +/- 2.6 secs); assay type: functional
Prothrombin [8] = target: T2, Prothrombin (Bos taurus, UniProt P00735); test: Inhibition of amidase activity of bovine thrombin using BANA as substrate after 15 to 40 mins
Plasma [9] = test: Anticoagulant activity in human plasma assessed as partial thromboplastin time at 0.1 mM (reference value: 59 +/- 2.6 secs); assay type: functional
Prothrombin [10] = target: T2, Prothrombin; test: Inhibition of amidase activity of bovine thrombin using BPVANA as substrate after 15 to 40 mins
Glandular kallikrein [11] = target: T1, Glandular kallikrein; test: Inhibition of porcine pancreatic kallikrein using BPPANA as substrate after 15 to 180 mins; how it was run: as §2
Rattus norvegicus = test: Anticoagulant activity in Wistar rat plasma assessed as activation of partial thromboplastin time at 1.9 mg/kg, iv; assay type: functional, organism-based; set-up: dose 1.9 mg/kg
How it was run: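 Female Wistar rats (about 300 g), anesthetized with sodium pentobarbital 25 mg/kg sc, received inhibitor at 1.9 mg/kg iv. Post-injection plasma was separated by centrifugation. 0.1 ml was mixed with Celite suspension, saline and partial thromboplastin, agitated 3 min at 37°, recalcified with 0.02 M CaCl2, and activated PTT clotting time recorded.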

| Structure (SMILES) | inhibition (Cavia porcellus [1]) [%] | inhibition (Cavia porcellus [2]) [%] | inhibition (Cavia porcellus [3]) [%] | Ki (Glandular kallikrein [4]) [µM] | IC50 (Prothrombin (Bos taurus)) [µM] | Ki [5] [nM] | APTT (Plasma [6]) [s] | APTT (Plasma [7]) [s] | Ki (Prothrombin [8]) [µM] | APTT (Plasma [9]) [s] | Ki (Prothrombin [10]) [nM] | Ki (Glandular kallikrein [11]) [nM] | Activity (Rattus norvegicus) |
| --- | --- | --- | --- | --- | --- | --- | --- | --- | --- | --- | --- | --- | --- |
| CC[n+]1c(-c2ccccc2)c2cc(NN=Nc3cccc(C(=N)N)c3)ccc2c2ccc(NN=Nc3cccc(C(=N)N)c3)cc21 | 50 | > 50 | > 50 | – | – | – | – | – | – | – | – | – | – |
| Cl.N=C(N)c1cccc(OCc2cccc(COc3cccc(C(=N)N)c3)c2)c1 | 0 | 13.7 | 34 | 3.4 | 6.5 | 3200 | 112 | 92 | 4.6 | 714 | – | – | – |
| Cl.N=C(N)c1cccc(COc2cccc3c(OCc4cccc(C(=N)N)c4)cccc23)c1 | 0 | 8.9 | 39 | 2.2 | – | 420 | 75 | 65 | – | – | – | – | – |
| Cl.N=C(N)c1ccc(COc2cccc3c(OCc4ccc(C(=N)N)cc4)cccc23)cc1 | 0 | 0 | 0 | 8.6 | – | 2800 | 61 | 60 | – | 141 | – | – | – |
| Cl.N=C(N)c1ccc(OCc2ccc(COc3ccc(C(=N)N)cc3I)cc2)c(I)c1 | 0 | 29.8 | – | – | 1 | 2300 | 92 | 80 | – | – | 110 | 610 | – |
| Cl.N=C(N)c1cccc(OCc2ccc(COc3cccc(C(=N)N)c3)cc2)c1 | 5.6 | 14 | 19.1 | 5.8 | 13 | 6100 | 122 | 80 | 5 | 391 | – | – | – |
| N=C(N)c1ccc(COc2ccc3cc(OCc4ccc(C(=N)N)cc4)ccc3c2)cc1 | – | – | – | 9.7 | – | 3200 | – | – | 6 | – | – | – | – |
| N=C(N)c1cccc(OCc2ccc3cc(COc4cccc(C(=N)N)c4)ccc3c2)c1 | 36.6 | 47 | – | 5.5 | 72 | 5900 | – | – | 5.1 | – | – | – | – |
| Cl.N=C(N)c1ccc(OCc2ccc(COc3ccc(C(=N)N)cc3)cc2)cc1 | 0 | 0 | 25.9 | 11.4 | 17 | 1300 | 176 | 147 | 3.4 | 725 | – | – | inactive |
| Cl.N=C(N)c1cccc(OCc2cccc(-c3cccc(COc4cccc(C(=N)N)c4)c3)c2)c1 | – | – | – | 1.76 | 4 | 4010 | 93 | 73 | 1.67 | – | – | – | – |
| Cl.N=C(N)c1ccc(OCc2cccc(COc3ccc(C(=N)N)cc3I)c2)c(I)c1 | 0 | 32.6 | > 50 | – | – | 670 | 70 | 64 | 1.2 | 369 | – | 31 | – |
| Cl.N=C(N)c1cccc(COc2ccc3cc(OCc4cccc(C(=N)N)c4)ccc3c2)c1 | 11 | > 50 | > 50 | 5.5 | 30 | 3200 | 72 | 61 | 2.4 | 277 | – | – | – |
| N=C(N)c1ccc(OCCCCCOc2ccc(C(=N)N)cc2I)c(I)c1 | 26.9 | > 50 | – | – | – | – | – | – | – | – | – | – | – |
| Cl.N=C(N)c1ccc(OCc2cccc(-c3cccc(COc4ccc(C(=N)N)cc4)c3)c2)cc1 | – | – | – | 1.6 | 0.73 | 1400 | 83 | 72 | – | 412 | 570 | – | – |
| Cl.N=C(N)c1ccc(OCc2c(Cl)c(Cl)c(Cl)c(COc3ccc(C(=N)N)cc3)c2Cl)cc1 | 5.9 | > 50 | > 50 | 5.2 | 8 | 1300 | 76 | 62 | 1.5 | – | – | – | – |
| Cl.N=C(N)c1ccc(OCc2cccc(COc3ccc(C(=N)N)cc3)c2)cc1 | 0 | 10.3 | 24.9 | 6.7 | 25 | 3500 | 117 | 87 | 4.8 | – | – | – | – |
| Cl.N=C(N)c1ccc(OCc2cc(COc3ccc(C(=N)N)cc3)c3ccccc3c2)cc1 | 5.6 | 15.3 | > 50 | 1.04 | 15 | 1800 | 67 | 62 | 5.2 | 147 | – | – | – |
| Cl.N=C(N)c1ccc(OCc2ccc(COc3ccc(C(=N)N)cc3Br)cc2)c(Br)c1 | – | – | – | 0.71 | – | 1100 | 110 | 96 | – | 258 | 160 | – | – |
| N=C(N)c1ccc(OCc2c(Cl)c(Cl)c(COc3ccc(C(=N)N)cc3)c(Cl)c2Cl)cc1 | 0 | > 50 | – | 3.4 | – | 1200 | – | – | 6.7 | – | – | – | – |
| N=C(N)c1ccc(OCCCCCOc2ccc(C(=N)N)cc2Br)c(Br)c1 | 20.8 | 28.5 | > 50 | – | – | – | – | – | – | – | – | – | – |
| Cl.N=C(N)c1ccc(OCc2ccc(COc3ccc(C(=N)N)cc3)c3ccccc23)cc1 | 2.9 | 10.8 | – | 2.5 | – | 1900 | 71 | 64 | 6.6 | 203 | – | – | – |
| Cl.N=C(N)c1ccc(OCc2cccc(-c3cccc(COc4ccc(C(=N)N)cc4Br)c3)c2)c(Br)c1 | – | – | – | 2.2 | 10 | 250 | – | 62 | – | – | 270 | – | – |
| Cl.N=C(N)c1ccc(COc2ccc3ccc(OCc4ccc(C(=N)N)cc4)cc3c2)cc1 | 12.8 | 37.4 | > 50 | 2.8 | 20 | 1800 | 66 | 63 | 4.9 | – | – | – | – |
| N=C(N)c1ccc(OCCCOc2ccc(C(=N)N)cc2Br)c(Br)c1 | 6.3 | 26.9 | 19.1 | – | – | – | – | – | – | – | – | – | – |
